Measured values taken from ChEMBL document CHEMBL1125736, “N-[(omega-amino-1-hydroxyalkyl)phenyl]methanesulfonamide derivatives with class III antiarrhythmic activity” (1991).

Columns and labels:
[1] = tested on: Canis familiaris; assay: Conduction time from Q wave to T wave of lead II electrocardiogram corrected for heart rate was tested in dogs at a dose of 0.3 mg/kg through intravenous administration. (baseline value- 352+/-7); type: functional, Canis lupus familiaris
[2] = tested on: Canis familiaris; assay: Conduction time from Q wave to T wave of lead II electrocardiogram corrected for heart rate was tested in dogs at a dose of 1.0 mg/kg through intravenous administration. (baseline value- 352+/-7); type: functional, Canis lupus familiaris
[3] = tested on: Canis familiaris; assay: Conduction time from Q wave to T wave of lead II electrocardiogram corrected for heart rate was tested in dogs at a dose of 3.0 mg/kg through intravenous administration. (baseline value- 352+/-7); type: functional, Canis lupus familiaris
[4] = tested on: Canis familiaris; assay: Conduction time from the His bundle to the onset of ventricular depolarizations was tested in dogs at a dose of 0.1 mg/kg through intravenous administration. (baseline value- 17+/-1 ); type: functional, Canis lupus familiaris, Cardiac ventricle
[5] = tested on: Canis familiaris; assay: Conduction time from the His bundle to the onset of ventricular depolarizations was tested in dogs at a dose of 0.3 mg/kg through intravenous administration. (baseline value- 17+/-1 ); type: functional, Canis lupus familiaris, Cardiac ventricle
[6] = tested on: Canis familiaris; assay: Conduction time from the His bundle to the onset of ventricular depolarizations was tested in dogs at a dose of 1.0 mg/kg through intravenous administration. (baseline value- 17+/-1 ); type: functional, Canis lupus familiaris, Cardiac ventricle
[7] = tested on: Canis familiaris; assay: Conduction time from the His bundle to the onset of ventricular depolarizations was tested in dogs at a dose of 3.0 mg/kg through intravenous administration. (baseline value- 17+/-1 ); type: functional, Canis lupus familiaris, Cardiac ventricle
[8] = tested on: Canis familiaris; assay: Conduction time from the atrium to His bundle was tested in dogs at a dose of 0.1 mg/kg through intravenous administration. (baseline value- 73+/-3 ); type: functional, Canis lupus familiaris
[9] = tested on: Canis familiaris; assay: Conduction time from the atrium to His bundle was tested in dogs at a dose of 0.3 mg/kg through intravenous administration. (baseline value- 73+/-3 ); type: functional, Canis lupus familiaris
[10] = tested on: Canis familiaris; assay: Conduction time from the atrium to His bundle was tested in dogs at a dose of 1.0 mg/kg through intravenous administration. (baseline value- 73+/-3 ); type: functional, Canis lupus familiaris
[11] = tested on: Canis familiaris; assay: Conduction time from the atrium to His bundle was tested in dogs at a dose of 3.0 mg/kg through intravenous administration. (baseline value 73+/-3 ); type: functional, Canis lupus familiaris
[12] = tested on: Canis familiaris; assay: Conduction time for ventricular refractory period of the first premature stimulus was tested in dogs at a dose of 0.1 mg/kg through intravenous administration. (baseline value- 137+/-4); type: functional, Canis lupus familiaris, Cardiac ventricle
[13] = tested on: Canis familiaris; assay: Conduction time for ventricular refractory period of the first premature stimulus was tested in dogs at a dose of 0.3 mg/kg through intravenous administration. (baseline value- 137+/-4); type: functional, Canis lupus familiaris, Cardiac ventricle
[14] = tested on: Canis familiaris; assay: Conduction time for ventricular refractory period of the first premature stimulus was tested in dogs at a dose of 1.0 mg/kg through intravenous administration. (baseline value- 137+/-4); type: functional, Canis lupus familiaris, Cardiac ventricle
[15] = tested on: Canis familiaris; assay: Conduction time for ventricular refractory period of the first premature stimulus was tested in dogs at a dose of 3.0 mg/kg through intravenous administration. (baseline value- 137+/-4); type: functional, Canis lupus familiaris, Cardiac ventricle
[16] = tested on: Canis familiaris; assay: Conduction time for ventricular refractory period of the second premature stimulus was tested in dogs at a dose of 0.1 mg/kg through intravenous administration. (baseline value- 123+/-4); type: functional, Canis lupus familiaris, Cardiac ventricle
[17] = tested on: Canis familiaris; assay: Conduction time for ventricular refractory period of the second premature stimulus was tested in dogs at a dose of 0.3 mg/kg through intravenous administration. (baseline value- 123+/-4); type: functional, Canis lupus familiaris, Cardiac ventricle
[18] = tested on: Canis familiaris; assay: Conduction time for ventricular refractory period of the second premature stimulus was tested in dogs at a dose of 1.0 mg/kg through intravenous administration. (baseline value- 123+/-4); type: functional, Canis lupus familiaris, Cardiac ventricle
[19] = tested on: Canis familiaris; assay: Conduction time for ventricular refractory period of the second premature stimulus was tested in dogs at a dose of 3.0 mg/kg through intravenous administration. (baseline value- 123+/-4); type: functional, Canis lupus familiaris, Cardiac ventricle
[20] = tested on: Canis familiaris; assay: Conduction time from Q wave to T wave of lead II electrocardiogram corrected for heart rate was tested in dogs at a dose of 0.1 mg/kg through intravenous administration. (baseline value- 352+/-7); type: functional, Canis lupus familiaris
[21] = organism: Oryctolagus cuniculus; assay: Tested for effective refractory period measured at a pacing rate of 1 Hz in vitro with rabbit heart tissue preparations.; type: functional
In short: (§1)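 Isolated rabbit heart tissues, all from one heart, each its own baseline; 2 h equilibration, perfusate changed every 15 min, basal stimulation 2 Hz between measurements. Exposed to 10^-7, 10^-6 and 10^-5 M drug, 15 min each; values reported at 10^-5 M as percent change from baseline. Drug solutions prepared daily in glass-distilled water. Force and rate recorded on polygraph.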

[22] = organism: Oryctolagus cuniculus; assay: Tested for effective refractory period measured at a pacing rate of 3 Hz in vitro with rabbit heart tissue preparations.; type: functional; design: unit: %; in short: as §1
[23] = organism: Oryctolagus cuniculus; assay: Tested for conduction time measured at a pacing rate of 3 Hz in vitro with rabbit heart tissue preparations.; type: functional; in short: as §1
[24] = organism: Oryctolagus cuniculus; assay: Tested for force of contraction measured in mg at a pacing rate of 2 Hz in vitro with rabbit heart tissue preparations.; type: functional; in short: as §1
[25] = organism: Oryctolagus cuniculus; assay: Tested for conduction time measured at a pacing rate of 1 Hz in vitro with rabbit heart tissue preparations.; type: functional; in short: as §1
[26] = organism: Oryctolagus cuniculus; assay: Tested for rate automaticity measured in beats per minute from unpaced right atria of rabbit heart.; type: functional; in short: as §1
[27] = tested on: Canis familiaris; assay: Compound was tested in vivo in dogs at a dose of 1.0 mg/kg through intravenous route and number of dogs in which ventricular fibrillation was induced was recorded.(Base line value-1)
[28] = tested on: Canis familiaris; assay: Compound was tested in vivo in dogs at a dose of 3.0 mg/kg through intravenous route and number of dogs in which ventricular fibrillation was induced was recorded.(Base line value-1)
[29] = tested on: Canis familiaris; assay: Compound was tested in vivo in dogs at a dose of 0.3 mg/kg through intravenous route and number of dogs in which ventricular fibrillation was induced was recorded.(Base line value-1)
[30] = tested on: Canis familiaris; assay: Compound was tested in vivo in dogs at a dose of 0.1 mg/kg through intravenous route and number of dogs in which ventricular fibrillation was induced was recorded.(Base line value-1)
[31] = tested on: Canis familiaris; assay: Compound was tested in vivo in dogs at a dose of 0.1 mg/kg through intravenous route and number of dogs in which ventricular arrhythmias were not indicible was recorded.(Base line value-2)
[32] = tested on: Canis familiaris; assay: Compound was tested in vivo in dogs at a dose of 1.0 mg/kg through intravenous route and number of dogs in which ventricular arrhythmias were not indicible was recorded.(Base line value-2)
[33] = tested on: Canis familiaris; assay: Compound was tested in vivo in dogs at a dose of 3.0 mg/kg through intravenous route and number of dogs in which ventricular arrhythmias were not indicible was recorded.(Base line value-2)
[34] = tested on: Canis familiaris; assay: Compound was tested in vivo in dogs at a dose of 0.3 mg/kg through intravenous route and number of dogs in which ventricular arrhythmias were not indicible was recorded.(Base line value-2)
[35] = tested on: Canis familiaris; assay: Compound was tested in vivo in dogs at a dose of 1.0 mg/kg through intravenous route and number of dogs in which sustained ventricular arrhythmias were induced was recorded.(Base line value-1)
[36] = tested on: Canis familiaris; assay: Compound was tested in vivo in dogs at a dose of 0.1 mg/kg through intravenous route and number of dogs in which sustained ventricular arrhythmias were induced was recorded.(Base line value-1)
[37] = tested on: Canis familiaris; assay: Compound was tested in vivo in dogs at a dose of 3.0 mg/kg through intravenous route and number of dogs in which sustained ventricular arrhythmias were induced was recorded.(Base line value-1)
[38] = tested on: Canis familiaris; assay: Compound was tested in vivo in dogs at a dose of 0.3 mg/kg through intravenous route and number of dogs in which sustained ventricular arrhythmias were induced was recorded.(Base line value-1)
[39] = tested on: Canis familiaris; assay: Compound was tested in vivo in dogs at a dose of 0.1 mg/kg through intravenous route and number of dogs in which nonsustained ventricular arrhythmias were induced was recorded.(Base line value-2)
[40] = tested on: Canis familiaris; assay: Compound was tested in vivo in dogs at a dose of 3.0 mg/kg through intravenous route and number of dogs in which nonsustained ventricular arrhythmias were induced was recorded.(Base line value-2)
[41] = tested on: Canis familiaris; assay: Compound was tested in vivo in dogs at a dose of 0.3 mg/kg through intravenous route and number of dogs in which nonsustained ventricular arrhythmias were induced was recorded.(Base line value-2)
[42] = tested on: Canis familiaris; assay: Compound was tested in vivo in dogs at a dose of 1.0 mg/kg through intravenous route and number of dogs in which nonsustained ventricular arrhythmias were induced was recorded.(Base line value-2)

Structure (SMILES): CCCCN(CCCC)CCCC(O)c1ccc(NS(C)(=O)=O)cc1 (configuration not stated)
- Time [1]: 358 ms
- Time [2]: 361 ms
- Time [3]: 367 ms
- Time [4]: 13 ms
- Time [5]: 15 ms
- Time [6]: 15 ms
- Time [7]: 13 ms
- Time [8]: 71 ms
- Time [9]: 66 ms
- Time [10]: 64 ms
- Time [11]: 64 ms
- Time [12]: 145 ms
- Time [13]: 147 ms
- Time [14]: 145 ms
- Time [15]: 145 ms
- Time [16]: 128 ms
- Time [17]: 127 ms
- Time [18]: 120 ms
- Time [19]: 115 ms
- Time [20]: 370 ms
- ERP1 [21]: 9.5
- ERP3 [22]: 10.4
- CT3 [23]: 5.2
- FOC [24]: 0
- CT1 [25]: -8.5
- Rate [26]: -20.3
- number of animals [27]: 1 animals
- number of animals [28]: 0 animals
- number of animals [29]: 0 animals
- number of animals [30]: 0 animals
- number of animals [31]: 1 animals
- number of animals [32]: 2 animals
- number of animals [33]: 0 animals
- number of animals [34]: 2 animals
- number of animals [35]: 0 animals
- number of animals [36]: 1 animals
- number of animals [37]: 2 animals
- number of animals [38]: 0 animals
- number of animals [39]: 2 animals
- number of animals [40]: 1 animals
- number of animals [41]: 4 animals
- number of animals [42]: 3 animals
